Measurements published in paper PMC7614192 (Biomedicine & pharmacotherapy = Biomedecine & …, 2022).

What was measured:
[1] = system: mouse model of multiple sclerosis; conditions: oral application; cited from earlier work
[2] = system: primary human lymphocytes; conditions: primary human lymphocytes in vitro; cited from earlier work
[3] = system: CD107a on CD8+ T cells; assay: CD8+ T cell degranulation; format: cell-based, human; conditions: cyclotides; activated PBMC 24 h, PMA/ionomycin 4 h, MFI of CD107a, n = 3
Procedure, shortened: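 Anti-CD3/anti-CD28 (100 ng/mL each) activated PBMC (2 × 10^5) were treated with test compound, CsA (4.16 μM) or camptothecin (300 μM) for 24 h. They were then restimulated with PMA (50 ng/mL) and ionomycin (500 ng/mL) for 4 h. Staining used CD107a-PE with GolgiStop, read by flow cytometry. CD107a MFI is expressed relative to the stimulated control. n = 3.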

[4] = system: activated human PBMC / T lymphocytes; assay: Apoptosis and necrosis by annexin V and propidium iodide staining; format: cell-based; conditions: cyclotides, annexin V-FITC/PI, n = 3
Procedure, shortened: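 Donor PBMC (2 × 10^5) in RPMI 1640 with 10% heat-inactivated FBS and 2 mM L-glutamine at 37 °C, 5% CO2. Activated with anti-CD3 (HIT3) and anti-CD28 (28.6), 100 ng/mL each, then exposed to test compound. Annexin V-FITC/PI double staining by flow cytometry, normalised to the stimulated control. Camptothecin was the apoptosis control and Triton X-100 (0.5%) the necrosis control. Mean ± SD, n = 3, ANOVA/Dunnett.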

[5] = system: activated human primary T cells (PBMC); assay: Cell division tracking using CFSE; format: cell-based; conditions: cyclotides, anti-CD3/anti-CD28 stimulated human PBMC, 72 h, n = 3
Procedure, shortened: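 PBMC at 5 × 10^6 cells/mL in PBS were labelled with CFSE (5 mM stock diluted 1/1000) for 10 min at 37 °C, and labelling was stopped by washing in complete medium. Cells (2 × 10^5) were activated with anti-CD3/anti-CD28 (100 ng/mL each) and cultured 72 h with test compound or CsA 4.16 μM. Proliferating cells were read by flow cytometry and normalised to the stimulated control. Mean ± SD, n = 3.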

[6] = system: activated human PBMC / T lymphocytes; assay: Cell cycle progression by DNA content; format: cell-based; conditions: cyclotides, 72 h, PI staining, n = 3
Procedure, shortened: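 PBMC were activated with anti-CD3/anti-CD28 (100 ng/mL each) and incubated 72 h with test compound or CsA. Cells were washed, fixed and permeabilised in 70% ice-cold ethanol, then stained with PI plus RNase. Flow cytometry gave the share of living lymphocytes in each cell-cycle phase, reported as mean of three independent experiments.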

[7] = system: CD25 on T lymphocytes; assay: CD25 activation marker detection; format: cell-based, human; conditions: cyclotides; activated PBMC, 24 h, n = 3
Procedure, shortened: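 PBMC (2 × 10^5) were stimulated with anti-CD3/anti-CD28 mAbs (100 ng/mL each) and exposed to test compound for 24 h. Controls were CsA 4.16 μM and camptothecin 300 μM. Stained with anti-CD25-PE plus anti-CD4-APC and read by flow cytometry. Result is the percentage of CD4+ and CD4− T cells expressing CD25, relative to the untreated stimulated control. n = 3, ANOVA/Dunnett.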

Row | Substance | clinical scores [1] | effect on T cell proliferation [2] | concentration with significant rise in degranulation levels (CD107a) [3] [µM] | concentration with significant increase in the number of apoptotic cells [4] [µM] | concentration with significant reduction in T cell proliferation [5] [µM] | concentration with significant reduction in the number of cells in the G2-phase [6] [µM] | concentration with significant reduction in CD107a levels [3] [µM] | concentration with significant reduction of CD25 expression [7] [µM] | concentration with significant induction of necrosis [4] [µM]
1 | T20K (GLPVCGETCVGGTCNTPGCKCSWPVCTRN; not fully specified; Kalata-B1 cyclic backbone; UniProt P56254 89-117, looked up, variant T20K) | significant delay and reductions in clinical scores | inhibition of T cell proliferation |  |  |  |  |  |  | 
2 | c-CGESCVFIPCFSSVIGCSCKNKVCYRNGVIP (bicyclic or more) [caripe 12] |  |  | 3 | 30 | 30 | 30 |  |  | 
3 | c-CGESCVFIPCFSTVIGCSCKNKVCYRNGVIP (bicyclic or more) [caripe 10] |  |  |  | 10 | 10 | 10 | 10 | 10 | 
4 | c-CGESCVFIPCFTSVFGCSCKDKVCYRNGIP (bicyclic or more) [caripe 13] |  |  |  |  | 30 |  |  |  | 30
5 | c-CGESCVFIPCISTVIGCSCKKKVCYRNGVIP (bicyclic or more) [caripe 11] |  |  | 3 | 10 | 30 | 30 |  |  | 
6 | c-CGESCVFIPCITAAIGCSCKKKVCYRNGVIP (bicyclic or more) [caripe 8] |  |  | 3 |  | 10 | 30 | 10 | 10 | 10
7 | cyclo-CGESCVFIPCTVTALLGCSCKNKVCYRNGIP (bicyclic or more) [caripe 7] |  |  |  |  | 10 | 10 | 10 | 10 | 3
